{
  "source": "paper PMC8179660",
  "about": "(Chemical Science, 2021)",
  "target": "T1, p300 (Homo sapiens, UniProt Q09472)",
  "T1 sequence (Q09472 1284-1673 limits assumed)": "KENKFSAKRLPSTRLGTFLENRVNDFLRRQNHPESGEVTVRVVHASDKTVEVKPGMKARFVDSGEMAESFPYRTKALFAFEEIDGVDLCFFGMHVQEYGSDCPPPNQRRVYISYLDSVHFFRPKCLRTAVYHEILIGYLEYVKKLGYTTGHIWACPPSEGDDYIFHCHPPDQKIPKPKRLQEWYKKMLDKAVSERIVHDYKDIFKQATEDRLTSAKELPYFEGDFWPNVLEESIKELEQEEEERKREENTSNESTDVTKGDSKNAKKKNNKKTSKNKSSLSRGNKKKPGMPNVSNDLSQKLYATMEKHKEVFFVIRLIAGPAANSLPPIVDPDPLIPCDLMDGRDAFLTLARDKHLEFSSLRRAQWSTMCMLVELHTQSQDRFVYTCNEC",
  "assay": "radioactive acetyltransferase activity-based IC50 assay",
  "assay_type": "biochemical",
  "in_short": "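Test compounds came from a DNA-encoded peptide macrocycle library affinity selection against p300 using a poly-His/Ni-NTA magnetic bead binding system. They were resynthesized off-DNA, without the DNA tag, and tested for p300 inhibition in a radioactive acetyltransferase activity assay to derive IC50.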",
  "data": [
    {"smiles": "CC(C)C[C@H]1NC(=O)[C@@H](NC(=O)CCc2cccc([N+](=O)[O-])c2)Cc2ccc(cc2)SC[C@@H](C(N)=O)NC(=O)CC2(CCCCC2)CNC1=O", "note": "[Compound 33-C]", "values": [
      {"measurement": "IC50", "value": 5.2, "unit": "µM"}
    ]}
  ]
}
